Values after ≈ are worked out from the molar mass of the structure shown. “Also recorded” adds a separate entry of the source.
Experiments:
[1] = Aqueous solubility of HET0016 in ddH2O and 15% HPβCD; format: physicochemical
[2] = tested on: brain cortical 20-HETE tissue concentrations; experiment: Brain cortical 20-HETE tissue concentration after iv HET0016; format: in vivo, rat
[3] = 1 hour after intraperitoneal 10 mg/kg dose in lecithin; ref Poloyac et al., 2006; cited from earlier work
[4] = tested on: 20-HETE formation in brain cortical microsomes; experiment: Ex vivo 20-HETE formation in brain cortical microsomes from treated rats; design: species or system rat; settings: 1 mg/kg iv, one hour after dosing, incubated in the absence of inhibitor
Outline: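 Rats got 1 mg/kg test compound iv or vehicle (n = 6 per group); cortex was taken 1 h post-dose. Microsomes were made by differential centrifugation in pH 7.4 tris/KCl/DTT/EDTA/20% glycerol buffer with PMSF and BHT. 325μg protein was incubated without added inhibitor in 0.12 M potassium phosphate/5mM MgCl2 with 100μM arachidonic acid. NADPH 1mM was added at start and at 30 min; 37°C, 60 min. 20-HETE d6 internal standard, diethyl ether extraction, MS.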

[5] = ref Nakamura et al., 2003, cited from earlier work
[6] = tested on: 20-HETE formation in rat brain cortical microsomes; experiment: Inhibition of 20-HETE formation in rat brain cortical microsomes; format: biochemical; settings: for 20-HETE formation rate, % of control incubation: HET0016 48.5 nM, 100 μM arachidonic acid

solubility at 48 h ([1]; 15% HPβCD): 453 ± 63.3 µg/mL (≈ 2190 µM)
solubility at 48 h ([1]; distilled, deionized water): 34.2 ± 31.2 µg/mL (≈ 166 µM)
Structure (SMILES): CCCCc1ccc(N=CNO)c(C)c1 [HET0016, N-Hydroxy-N′-(4-n-butyl-2-methylphenyl)formamidine]
time 20-HETE tissue concentrations remained significantly reduced ([2]; 1 mg/kg iv): 60 min
time of return of 20-HETE to control levels ([2]; 1 mg/kg iv): ≤ 24 h
time to reduction of brain 20-HETE after administration ([2]; 1 mg/kg iv): ≤ 5 min
20-HETE concentration recovery (of control) ([2]; 1 mg/kg iv, 180 minutes): 70%
20-HETE concentrations in brain tissue of treated animals (chromatograms) ([2]; data not shown): near or below the limits of detection
rat brain 20-HETE concentration after dosing ([2]; single iv dose 1 mg/kg, HPβCD formulation, from 289 pmol/g): 91 pmol/g
brain concentration as % of plasma concentration [3]: less than 10%
ex vivo 20-HETE formation in microsomes of treated animals [4]: persistent inhibition
stability ([5]; acidic pH): instability
aqueous solubility ([5]; neutral pH): poor aqueous solubility
reduction in 20-HETE formation rate ([6]; HET0016 30 nM): ~ 70%
20-HETE formation rate, % of control incubation ([6]; with 10 minute pre-incubation): 4.92 ± 0.19%
20-HETE formation rate, % of control incubation ([6]; without pre-incubation): 4.89 ± 0.46%
concentrations of HET0016 required for 20-HETE inhibition in the rat brain ([6]; in vitro): 30 to 90 nM
need for metabolic activation to inhibit 20-HETE formation ([6]; pre-incubation versus no pre-incubation): does not require metabolic activation
mechanism of inhibition of 20-HETE formation ([6]; rat brain cortical microsomes, 24 nM HET0016, arachidonic acid up to 120 μM): non-competitive inhibitor; also recorded: non-competitive inhibition

— article PMC2659781 (Drug metabolism and disposition: the biological fate of …, 2008)
